Only some compounds are listed: those with a hit (about 2.3% of all), similar ones and a draw of the others.
TRPC6 activator: mouse TRPC6 channel activation. AID 2550. HEK293-TRPC6 membrane potential dye fluorescence; active compounds read high. Q61143. B-score at 10 µM. hit rate 0.13% among 310,000;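 active = B-score of the integrated fluorescence ratio above library mean plus 3 SD, and starting fluorescence ratio within library mean plus 5 SD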;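 note: higher score means more depolarization so channel activation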
TRPC4 act: activators of mouse TRPC4 channel | hit rate 0.49% among 310,000 | B-score at 10 µM | Q9QUQ5 | HEK293 TRPC4beta/mu-opioid, Fluo4 calcium fluorescence; active compounds read high;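 active = B-score above 5 SD of library B-scores, and initial fluorescence ratio not above library mean plus 5 SD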;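 note: positive B-score marks a calcium rise read as TRPC4 activation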
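system = HEK293 cells stably co-expressing mouse TRPC4beta and mu-opioid receptor | schedule = Fluo4 dye loading 45 min at room temperature, 110 s recording | measure = B-scored integrated calcium fluorescence ratio | signal = Fluo4 calcium-sensitive dye fluorescence, kinetic, 1 Hz baseline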
TRPC4 potent: allosteric potentiators of mouse TRPC4 channel; Q9QUQ5; HEK293 TRPC4beta/mu-opioid, DAMGO EC20, Fluo-4 Ca2+ flux; active compounds read high; B-score at 10 µM; hit rate 0.42% among 310,000; AID 2227;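 active = B-score of calcium response area above 5 SD of library B-scores, with initial fluorescence ratio within 5 SD of library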;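 note: B-score of integrated fluorescence ratio over time as area under calcium response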
TRPC4 block: inhibitors of mouse TRPC4 channel. Q9QUQ5. HEK293 TRPC4beta/mu-opioid, DAMGO-evoked Fluo4 calcium flux; active compounds read low. B-score at 10 µM. hit rate 0.39% among 300,000;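 active = B-score over 3 SD under the library average, no early fluorescence shift, positive overall ratio signal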
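Assay system: TRPC4beta/mu-opioid receptor HEK293 cell line; compound dosing: single concentration per test compound; detection: Fluo4 Ca2+ flux fluorescence; evaluation: per-well B score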
TRPC6 inh: inhibitors of mouse TRPC6 channel; Q61143; HEK293-TRPC6, membrane potential dye, ACh-evoked depolarization; active compounds read low; B-score at 10 µM; hit rate 1.1% among 310,000;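 active = B-score under library mean minus 3 SD, initial fluorescence not abnormally high, positive integrated signal ratio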;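 note: B-score derived from integrated fluorescence ratio over the kinetic read; more negative B-score means stronger inhibition of depolarization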
The depositor's hits bear a star.

`O=c1[nH]c(=S)n(CCC2=CCCCC2)c(O)c1/C=N/N1CCOCC1` gave TRPC6 activator inactive, TRPC4 act inactive, TRPC4 potent inactive, TRPC4 block inactive and TRPC6 inh inactive.
For Cc1cccc(N=Cc2c(O)n(-c3ccccc3C)c(=O)[nH]c2=O)c1 the results were TRPC6 activator inactive, TRPC4 act inactive, TRPC4 potent 24*, TRPC4 block inactive and TRPC6 inh inactive.
C=CCOC(=O)C1=C(C)OC(N)=C(C#N)[C@@]12C(=O)N(CC(N)=O)c1ccccc12 was read as TRPC6 activator inactive, TRPC4 act inactive, TRPC4 potent 22*, TRPC4 block inactive and TRPC6 inh inactive.
`CCOC(=O)C1(CCc2ccccc2)CCN(Cc2ccc3c(c2)OCCO3)CC1` gave TRPC6 activator inactive, TRPC4 act inactive, TRPC4 potent inactive, TRPC4 block inactive and TRPC6 inh inactive.
`C=CCN1CC[C@]23c4c5ccc(O)c4O[C@H]2/C(=N/NC(=O)c2ccccc2)CC[C@@]3(O)[C@H]1C5` gave TRPC6 activator inactive, TRPC4 act 49*, TRPC4 potent inactive, TRPC4 block inactive and TRPC6 inh inactive.
`N#Cc1ccc(N2CCNCC2)c(F)c1` gave TRPC6 activator inactive, TRPC4 act 53*, TRPC4 potent inactive, TRPC4 block inactive and TRPC6 inh inactive.
`c1ccc(-c2cc(-c3ccccc3)[n+](-c3ccccc3)c(-c3ccccc3)c2)cc1` gave TRPC6 activator inactive, TRPC4 act inactive, TRPC4 potent 18*, TRPC4 block inactive and TRPC6 inh inactive.
Screening CCOC(=O)c1ccc(-[n+]2c(-c3ccccc3)cc(-c3ccccc3)cc2-c2ccccc2)cc1 returned TRPC6 activator inactive, TRPC4 act inactive, TRPC4 potent inactive, TRPC4 block inactive and TRPC6 inh inactive.
For [N-]=[N+]=CC(=O)OC[C@H](N)C(=O)O the results were TRPC6 activator inactive, TRPC4 act inactive, TRPC4 potent inactive, TRPC4 block inactive and TRPC6 inh inactive.
`CC(N)Cc1c[nH]c2c1ccc1ccccc12` (centres undefined) gave TRPC6 activator inactive, TRPC4 act 92*, TRPC4 potent inactive, TRPC4 block inactive and TRPC6 inh inactive.
Screening Cc1cc(OCC(=O)NC(Cc2ccc(Cl)cc2)C(=O)O)c2c3c(c(=O)oc2c1)CCCC3 (centres undefined) returned TRPC6 activator inactive, TRPC4 act inactive, TRPC4 potent inactive, TRPC4 block inactive and TRPC6 inh inactive.
`CC(NCc1cccc(Cl)c1Cl)C(O)c1ccccc1` (centres undefined) gave TRPC6 activator inactive, TRPC4 act inactive, TRPC4 potent inactive, TRPC4 block inactive and TRPC6 inh inactive.
Screening COC(=O)C1=CCCN(C)C1 returned TRPC6 activator inactive, TRPC4 act 99*, TRPC4 potent inactive, TRPC4 block inactive and TRPC6 inh inactive.
`COc1cc(OC)c(OC)cc1CNCCc1ccc(OC)c(OC)c1` gave TRPC6 activator inactive, TRPC4 act inactive, TRPC4 potent inactive, TRPC4 block inactive and TRPC6 inh inactive.
`CN1CCc2nc(N)c(C#N)c(-c3ccccc3)c2C1` gave TRPC6 activator inactive, TRPC4 act inactive, TRPC4 potent inactive, TRPC4 block inactive and TRPC6 inh inactive.
Screening N=c1n(CCO)c2ccccc2n1Cc1ccccc1 returned TRPC6 activator inactive, TRPC4 act inactive, TRPC4 potent inactive, TRPC4 block -7* and TRPC6 inh inactive.
`COc1ccc(CNCCc2ccc(Cl)cc2)c(OC)c1OC` gave TRPC6 activator inactive, TRPC4 act 62*, TRPC4 potent inactive, TRPC4 block inactive and TRPC6 inh inactive.
For Cn1nccc1C(=O)N1CCC2(CC1)OCCO2 the results were TRPC6 activator inactive, TRPC4 act inactive, TRPC4 potent inactive, TRPC4 block inactive and TRPC6 inh inactive.
